Measured values: the EternaBench riboswitch data

Test system: MS2 coat protein
Assay: apparent Kd, MS2 coat protein; higher = weaker binding; RNA-MaP array; FMN 200 µM where present
Outline: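 Designs were transcribed by stalled E. coli RNA polymerase on Illumina sequencing-chip clusters. They were titrated with SNAP-549-labelled MS2 coat protein from 0.7 or 1.5 nM, doubling to 3 µM, in 100 mM Tris-HCl pH 7.5, 80 mM KCl, 4 mM MgCl2, BSA, DTT, yeast tRNA and Tween-20, without and then with constant ligand. The apparent Kd is the median of filtered per-cluster fits after normalisation of green signal to red-channel RNA signal and control-cluster median Fmax.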

[1] = designed as: OFF switch for flavin mononucleotide, no ligand
[2] = ligand present: flavin mononucleotide, designed as: OFF switch for flavin mononucleotide
[3] = designed as: ON switch for flavin mononucleotide, no ligand
[4] = ligand present: flavin mononucleotide, designed as: ON switch for flavin mononucleotide

| Sequence | apparent Kd [1] | apparent Kd [2] | apparent Kd [3] | apparent Kd [4] |
| --- | --- | --- | --- | --- |
| CAUUAAUUGAUUAUUGUAUUUAUACAGGAUAUGUAACAUGAGGAUCACCCAUGUAUACAUGGGAAACAGAAGGGUAUUUAAAGA | 34.7 nM | 25.3 nM | – | – |
| UGCCGUUGAGGAUAUACAUUGAAUAAGAUUCAUGUAAAACUACAUGAGGAUCACCCAUGUAGAAGGCAAUGGCU | 18.3 nM | 29.6 nM | – | – |
| GCCUGAUCCACUUUAGGCCCAGACAGAAGGGCACACGGUCUAAGUCACAUGAGGAUCACCCAUGUGCAGGAUAUGUCUCGACUC | 8.88 nM | 26.2 nM | – | – |
| GGAAUAGCAUGAGGAUAUGCUGGAGUUUAGACAGCAGAAGGCAUGUCAUAAGACAUGAGGAUCACCCAUGUAAUUACAAUACCA | – | – | 102 nM | 11.7 nM |
| UUAAUUAAUUAAUUGCAGAAACAUGAGGAUCACCCAUGUAUAUAGGAUAUCGUCAGGAAUACUGACGAGAAGGAUAUACACUGC | 23.4 nM | 32.5 nM | – | – |
| CCACUGAUACCUUGGCCGCUACAUGAGGAUCACCCAUGUCGUGAGGAUAUCCCACCAUACUGUUAGGAGAAGGCGCGUAUGGGC | 11 nM | 17.2 nM | – | – |
| GGUCCAUCAUGAGGAUAUGGCACCUUAUUGGUGCCAGAAGGCAUGUCUUUAGACAUGAGGAUCACCCAUGUAAAUAAUUGGACC | – | – | 1030 nM | 92.5 nM |
| GGUAGCUUCACAGGAUAUGCUAUCCUUUGGGUAGCAGAAGGGUGAUACAUGAGGAUCACCCAUGUGCUGCCAGGGCGUGAGCCC | – | – | 286 nM | 500 nM |
| GCUCGAUGCGCUGAGCACAUGAGGAUCACCCAUGUAAAUGGUCAGGAUAUUUACGUGCUUUAUGUAGAGAAGGGACCAUCGAGC | – | – | 286 nM | 30.9 nM |
| GGGUACAUCGGAGGAUAUCUUGUAAAUACAUGAGGAUCACCCAUGUCGAUGGAGACAUCGGAGAUUGAGAAGGCCGAUGUACCG | – | – | 8.03 nM | 5.36 nM |
| UAUAGCCCUAGUUCGAGUGUCUAGGAGGAUAUACAGAGGCAGCCAAAGACAUGAGGAUCACCCAUGUAGAAGGCCUAGACGGUA | – | 82.3 nM | – | – |
| CUGCGACGGUGCACAAGUGGACGGAGAAGGCAGACAUGAGGAUCACCCAUGUGAGCCUGCUAUUCUGAGGAUAUCCGUUCACAC | 36 nM | 213 nM | – | – |
| CCUGUGUGAGGAUAUGGUGUUGGCCACAAGGAAUAGCUCCUCCAGAAGGCACAUGAGGAUCACCCAUGUCGUGG | 17.6 nM | 80.3 nM | – | – |
| GUGCGGUAGGAGAAGGACGGCGGGUUCUUUUCAUACAUGAGGAUCACCCAUGUAGGAUAUCCUACCUCACGCGGCCUACUACAG | 8.61 nM | 13.5 nM | – | – |
| GCAGCGUAUGUAGGAUAUCGGUCAGUUUCUGAUCGAGAAGGACAUGAGGAUCACCCAUGUAUAUUCUAGCGUGAGCUAGGCUGC | 18.2 nM | 25.5 nM | – | – |
| GUUGUGUGAGGAUAUUCCUGGCCGUGUGGCCGGUUUGGGUGGCAGAAGGUACAUGAGGAUCACCCAUGUACGGG | 96.9 nM | 75.8 nM | – | – |
| CCUAGUUGGUAAGGAUAUCCUACACUAUUCUGACCCGUGCAGGCUACAUGAGGAUCACCCAUGUGGGAGAAGGUGCGUCAACGU | 12.6 nM | 11.8 nM | – | – |
| CGCUGUCUCGCAGGAUAUGCAUUGGAUUACAAUGCAGAAGGGCGAUUACAUGAGGAUCACCCAUGUGUUGACAGUGAAGAAUAG | – | – | 96.6 nM | 22.2 nM |
| AAAAUAAGGCGAGGAUAUCGACAGCAUGUGUGACGAGAAGGCGCGAUAGGUGGGUUCCUUGACAUGAGGAUCACCCAUGUAGAA | 65.7 nM | 114 nM | – | – |
| UUGGACGUCGUAGGACAUGUAGGAUAUUCCUACAUGAGGAUCACCCAUGUUGACAUGGAAGAAGGACAGAAGGACGAUGUCCAU | – | – | 723 nM | 46.9 nM |
| AUUUAAUUUAAUAAGAUCACAUGAGGAUCACCCAUGUAUAUAUAGGAUAUCAGCUCGUGUAGAGCUGAGAAGGAUAUAUACUAU | 316 nM | 204 nM | – | – |
| GGGAGGUCAGGAUAUGCAUGGCGGGACUUGCGUCGUGGCGUGCAGAAGGGACAUGAGGAUCACCCAUGUGGAGA | 127 nM | 252 nM | – | – |
| UAAUGUUAGCGAGGAUAUCGUUUAUUGAAGUUACGAGAAGGCGCUCUUCUUACAUGAGGAUCACCCAUGUCUGUUUUGCAUGAU | – | – | – | 51.9 nM |
| UACUUGUCAGGAUAUCUUACAUUAACAUCGUAGUUACAAUUGGAGAAGGGACAUGAGGAUCACCCAUGUUUGGC | 25.8 nM | 34.5 nM | – | – |
| GUACUGAAGCUUUGCUUUAGUCGUACAUGAGGAUCACCCAUGUAGGAUAUGGUAGGCUUUGCUUACUAGAAGGAUAGAGUGAUU | – | 39.8 nM | – | – |
| CGGCGACAUGAGGAUCACCCAUGUCAAGAGUGGUCAGGAUAUGGUAUGAGAUGAGUAUGGCCAGAAGGGACAUAAG | – | – | 29.1 nM | 21.2 nM |
| UUUUUAUUUGCAGGAUAUUGUUUUUUAUUACUUCAAGAAGGGCAUUACAUGAGGAUCACCCAUGUCAUCCUAUGGUUAACUAGU | 9.64 nM | 11.6 nM | – | – |
| GGAUAGGAAAGAGGAUAUACGUGCUAGAGAUACUAGCAAAAUUUCCUCACAUGAGGAUCACCCAUGUAGAAGGCUGUCCUAUCG | 5.95 nM | 38.9 nM | – | – |

| Sequence | apparent Kd [1] | apparent Kd [2] | apparent Kd [3] | apparent Kd [4] |
| --- | --- | --- | --- | --- |
| ACCUAGUCAGGAUAUGUACGGACCGGAAGCGGAUCGGAGGAGCAGAAGGGACAUGAGGAUCACCCAUGUUUGUU | 25.3 nM | 28 nM | – | – |
| GACUGAUUGUAGAAGGUACUUGAAUAUAUAUUUUAUCUCAUGUGACAUGAGGAUCACCCAUGUAGUAAGGAUAUACAUAUCACA | – | – | 52.9 nM | 42.2 nM |
| GUUCAGUCAGGAUAUUUGUAACGCUCGGUAUCGAGUGGUAAGAAGAAGGGACAUGAGGAUCACCCAUGUCAGUA | 20.1 nM | 17.6 nM | – | – |
| CAGUACUGAGGAUAUACAUGAGGAUCACCCAUGUGUUCCAGCUAGGAAACUAGCAAAAUUAGAAGGCAGUACUG | 11.7 nM | 20.7 nM | – | – |
| UUAGAAUUGCAAGGAUAUCUAAUUUAGAUAGUAAGAGAAGGUGCUUUAUAGUUACAUGAGGAUCACCCAUGUUUUUUUGUUUAU | – | – | 35.1 nM | 27.3 nM |
| CAGGUAGACUGAGGAUAUACAAUAAGACCUAGUCUAUCUAGGUCAAUCACAUGAGGAUCACCCAUGUAGAAGGCAGUCUGCCUG | 17.3 nM | 36.2 nM | – | – |
| UGUUGUAUUACAGGAUAUCUAGUAUUGUUAUUUAGAGAAGGGUAUUCACAUGAGGAUCACCCAUGUAUAUACGAGGAAGUUGUG | – | – | 38.4 nM | 41.4 nM |
| CGUGCUAUGUAGAAGGCAGAAAAGAUUCAGAUCUGAGGAUAUACAUGAGGAUCACCCAUGUUAUGCACCAGCACGAGAGUGCAC | 6.69 nM | 7.03 nM | – | – |
| CAGGGUUCGUGAAUAAGCUAGCUUCGAGAAGGGCCACAUGAGGAUCACCCAUGUCAGCGAAAACGGCAGGAUAUCGAGGGUGAG | – | – | 147 nM | 48.4 nM |
| UCGAGCAGGGAAUGGUCGCUGAAGUAGGAUAUCCGCGUGGCCGUCCACAUGAGGAUCACCCAUGUGGAGAAGGGCUACAGCGAA | 6.07 nM | 6.58 nM | – | – |
| GGAUAGGACAGAGGAUAUACGUGCUAGAGAUACUAGCAAAAUUUCCACACAUGAGGAUCACCCAUGUAGAAGGCUGUCCUAUCG | – | 7.57 nM | – | – |
| CCGCAUGCUGUCAGGAUAUCGUAGAUAAUAAUAUGCGAGAAGGGACAUGAGGAUCACCCAUGUAAGAGGCGGCC | 28.9 nM | 37.7 nM | – | – |
| UGGUACAUGGGAGGAUAUCAUGUGGACACAUGAGGAUCACCCAUGUCGAUGGAGACAUCGGAGAUUGAGAAGGCCCAUGUACCU | – | – | 390 nM | 12.7 nM |
| GGAGCACACAUUUACAUGAGGAUCACCCAUGUCAAAAGACAUGAGGAUAUGGAUCCGAAAAGGAUCCAGAAGGCAUGGUGCUCC | – | – | 106 nM | 8.38 nM |
| CUUCUGUGAGGAUAUGUUAGCUCCCGGCAUGUCGCUGGGAGACAGAAGGCACAUGAGGAUCACCCAUGUGGGCG | 34 nM | 161 nM | – | – |
| CGAUGUUAUGCAGGAUAUCUCCCUUGAAUGCGGAGAGAAGGGCAUAGGGAGACAUACGCCUUAUUACAUGAGGAUCACCCAUGU | 8.42 nM | 7.86 nM | – | – |
| CUGCUAGUUGAGAAGGGACAACUUGGUGAUCGGACAUGAGGAUCACCCAUGUCAGGAUAUCAGGGUAGACCCAGCAGGGUGAAA | 6.56 nM | 7.83 nM | – | – |
| CUUUCGUGAGGAUAUCAGUAGUAAUAAAAUAAAAUUACUACUGAGAAGGCACAUGAGGAUCACCCAUGUUCCUC | 25 nM | 138 nM | – | – |
| UCUAAUUAAAAUGAUUCAUCAACACAGGAUAUACCCGCAACAUGAGGAUCACCCAUGUAGGCCCGGUAGAAGGGUGCUUGGGAG | – | – | 20.5 nM | 6.9 nM |
| UUACGUCACAUUUACAUGAGGAUCACCCAUGUCGAAAGACAUGAGGAUAUGCUACCUAAUUGGUAGCAGAAGGCAUGGACGUCG | – | – | 834 nM | 81.1 nM |
| AAUCAGUCAGGAUAUCGUUAAUUUAAUUGUUUGUUUUAGUUCGAGAAGGGACAUGAGGAUCACCCAUGUACUUA | 24.8 nM | 26.8 nM | – | – |
| AACUGUCUAAAGGAUAUGCUGGAUUAAUAUCUGGCAGAAGGUUGGACAUGAGGAUCACCCAUGUAAAUACUACC | 21.6 nM | 70.1 nM | – | – |
| GUCCUUUCUGAGGAUAUUAUCUGGUUCGAUUGAUAAGAAGGCAGUACAUGAGGAUCACCCAUGUGGUUCGUUUG | 115 nM | 268 nM | – | – |
| ACGGACCUAGGAUAUACAUGAGGAUCACCCAUGUGCCCGCAUGGUCCGGGUCCUGAGAGUAGAAGGAGGAGCGA | 50.9 nM | 43.2 nM | – | – |
| GACACUAUGUUUGUCAGAUAGAGAGAGGAUAUGGGUCAUGAGACAUGAGGAUCACCCAUGUUUAAUCAGAAGGCUCGAGUACGA | – | – | 30.7 nM | 15.6 nM |
| CCGAGAUGUGCAGGAUAUCAGGAUACGGUCCGCUGAGAAGGGCACAUGAGGAUCACCCAUGUGUGCGCAUAGGUGAAAGGCUUU | 285 nM | 154 nM | – | – |
| CGCACUAAACAUGAGGAUCACCCAUGUAACUAAGAGCUAGUCAGAAGGCAUAAUUAGUGAAUUAAUGAGGAUAUGAAUAGUGCG | – | – | 157 nM | 62.2 nM |
